Laboratory results published in ChEMBL document CHEMBL4390639, “Design, Synthesis, and Biological Evaluation of Novel Allosteric Protein Disulfide Isomerase Inhibitors” (J Med Chem, 2019).
One block for each compound: values may come before it. Activity calls are given as the source filed them. No cut-off for these calls is given here.

How the values were obtained:
[1] = molecular target: T1, Protein disulfide-isomerase (Homo sapiens, UniProt P07237); experiment: Inhibition of recombinant human N-terminal His-tagged PDI expressed in Escherichia coli BL21 (DE3) pLysS assessed as reduction in enzyme-mediated bovine insulin aggregation
U-87 MG [2] = experiment: Cytotoxicity against human U87MG cells assessed as inhibition of cell growth measured after 72 hrs by MTT assay; format: functional, cell-based, U-87MG ATCC; conditions: Homo sapiens, U-87 MG, 72 h; read-out: IC50
How it was run: (§1)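 A172 and NU04 cells were seeded at 4000 cells/well and U87MG at 5000 cells/well, incubated overnight at 37 °C, 5% CO2, then exposed to compound or vehicle for 72 h. MTT (3 mg/mL) was added for 4 h, formazan was dissolved in DMSO, and absorbance was read at 570 nm. IC50 came from nonlinear regression; mean ± SD of at least three experiments.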

A 172 = experiment: Cytotoxicity against human A172 cells assessed as inhibition of cell growth measured after 72 hrs by MTT assay; format: functional, cell-based; conditions: Homo sapiens, A 172, 72 h; read-out: IC50; how it was run: as §1
[3] = Cytotoxicity against human NU04 cells assessed as inhibition of cell growth measured after 72 hrs by MTT assay; format: functional, cell-based; conditions: Homo sapiens, 72 h; read-out: IC50; how it was run: as §1
U-87 MG [4] = experiment: Cytotoxicity against human U87MG cells assessed as inhibition of cell proliferation at <IC50 treated for 24 hrs and measured after 10 days by colony formation assay relative to control
[5] = molecular target: T1, Protein disulfide-isomerase; experiment: Inhibition of recombinant human N-terminal His-tagged PDI expressed in Escherichia coli BL21 (DE3) pLysS at 100 uM measured after 1 hr by ANS dye based fluorescence spectra analysis
How it was run: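 ANS spectral scan: PDI incubated with 100 μM compounds or matching DMSO in TBS for 1 h at 37 °C. ANS then added and incubated 20 min at 25 °C in the dark. Fluorescence spectrum recorded with excitation 370 nm, emission 400–700 nm.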
Target sequence in this assay (P07237 18-508 limits assumed): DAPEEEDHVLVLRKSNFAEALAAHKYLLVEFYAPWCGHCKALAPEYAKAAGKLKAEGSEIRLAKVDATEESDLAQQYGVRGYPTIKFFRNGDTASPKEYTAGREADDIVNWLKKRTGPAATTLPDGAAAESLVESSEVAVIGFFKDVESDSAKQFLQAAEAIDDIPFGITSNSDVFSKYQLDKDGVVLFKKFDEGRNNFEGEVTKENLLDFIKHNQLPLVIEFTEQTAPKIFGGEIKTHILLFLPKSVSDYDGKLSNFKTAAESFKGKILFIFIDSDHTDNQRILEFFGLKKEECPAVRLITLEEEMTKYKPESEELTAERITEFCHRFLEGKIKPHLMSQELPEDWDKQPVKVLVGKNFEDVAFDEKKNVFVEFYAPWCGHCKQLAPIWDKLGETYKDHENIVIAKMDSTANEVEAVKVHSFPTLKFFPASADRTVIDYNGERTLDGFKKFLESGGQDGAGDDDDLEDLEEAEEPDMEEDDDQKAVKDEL

U-87 MG [6] = experiment: Cytotoxicity against human U87MG cells assessed as inhibition of cell proliferation at <IC50 measured after 72 hrs by MTT assay relative to control; format: functional, U-87MG ATCC

IC50 [1]: 1.87 µM
Compound: N#Cc1cccc(/C=C/C(=O)c2cccc(O)c2)c1

IC50 [1]: 11.1 µM
Compound: O=C(/C=C/c1cccc(O)c1)c1ccc(NS(=O)(=O)c2cccs2)cc1

IC50 [1]: 2.37 µM
Compound: N#Cc1cccc(/C=C/C(=O)c2ccc(F)cc2O)c1

IC50 [1]: 2 µM
Compound: N#Cc1cccc(/C=C/C(=O)c2ccc(O)c(C(F)(F)F)c2)c1

IC50 [1]: 1.75 µM
Compound: O=C(/C=C/c1cccc(O)c1)c1ccc(OC(=O)c2cccs2)cc1

inhibition [1]: inactive
Compound: O=C(/C=C/c1cccc(O)c1)c1ccccc1O

IC50 [1]: 0.74 µM
Compound: N#Cc1ccc(/C=C/C(=O)c2ccc(O)cc2)cc1
IC50 (U-87 MG [2]): 15.1 µM | IC50 (A 172): 20 µM | IC50 [3]: 12.8 µM | inhibition (INH) (U-87 MG [4]): >50%

IC50 [1]: 47.8 µM
Compound: COC(=O)c1cccc(/C=C/C(=O)c2ccc(OC)c(O)c2)c1

IC50 [1]: 10.2 µM
Compound: O=C(O)c1cccc(/C=C/C(=O)c2cccc(O)c2)c1

IC50 [1]: 5.74 µM
Compound: O=C(/C=C/c1cccc(O)c1)c1ccc(NC(=O)c2cccs2)cc1

IC50 [1]: > 500 µM | inhibition [5]: inactive
Compound: N#Cc1cccc(/C=C/C(=O)c2cnccn2)c1

IC50 [1]: 1.66 µM
Compound: N#Cc1cccc(/C=C/C(=O)c2ccc(Br)cc2)c1

IC50 [1]: > 100 µM
Compound: COC(=O)c1cccc(/C=C/C(=O)c2ccc(NS(=O)(=O)c3ccc([N+](=O)[O-])cc3)cc2)c1

IC50 [1]: 1.74 µM
Compound: COc1ccc(/C=C/C(=O)c2ccc(O)cc2)cc1

IC50 [1]: 8.51 µM
Compound: N#Cc1cccc(/C=C/C(=O)c2ccc(NS(=O)(=O)c3ccc([N+](=O)[O-])cc3)cc2)c1

IC50 [1]: > 100 µM
Compound: CCCN(CCC)S(=O)(=O)c1ccc(C(=O)/C=C/c2cccc(C(=O)OC)c2)cc1

IC50 [1]: 2.56 µM
Compound: O=C(/C=C/c1ccc(C(F)(F)F)cc1)c1ccc(O)cc1

IC50 [1]: 4 µM
Compound: O=C(O)c1cccc(/C=C/C(=O)c2ccc(NS(=O)(=O)c3ccc([N+](=O)[O-])cc3)cc2)c1

IC50 [1]: 1.67 µM
Compound: O=C(/C=C/c1ccccc1C(F)(F)F)c1ccc(O)cc1

IC50 [1]: 1.34 µM
Compound: CCCCN(CCCC)S(=O)(=O)c1ccc(C(=O)/C=C/c2cccc(C#N)c2)cc1
IC50 (U-87 MG [2]): 17 µM | IC50 (A 172): 67.3 µM | IC50 [3]: 15.5 µM | inhibition (INH) (U-87 MG [6]): >50%

IC50 [1]: > 500 µM
Compound: N#Cc1cccc(/C=C/C(=O)c2ccc(N3CCCCC3)cc2)c1

IC50 [1]: > 100 µM
Compound: CCCCN(CCCC)S(=O)(=O)c1ccc(C(=O)/C=C/c2cccc(C(=O)OC)c2)cc1

IC50 [1]: 1.29 µM
Compound: CCN(CC)S(=O)(=O)c1ccc(C(=O)/C=C/c2cccc(O)c2)cc1
IC50 (U-87 MG [2]): 40.7 µM | IC50 (A 172): 31.2 µM | IC50 [3]: 19.2 µM | inhibition (INH) (U-87 MG [4]): >50%

IC50 [1]: 0.21 µM
Compound: N#Cc1ccc(/C=C/C(=O)c2ccc(O)c(F)c2)cc1
IC50 (U-87 MG [2]): 29 µM | IC50 (A 172): 28.4 µM | IC50 [3]: 15.8 µM | inhibition (INH) (U-87 MG [6]): >50%

IC50 [1]: 0.13 µM
Compound: COC(=O)c1cccc(/C=C/C(=O)c2ccc(CO)c(Br)c2)c1
IC50 (U-87 MG [2]): 13.6 µM | IC50 (A 172): 20.6 µM | IC50 [3]: 17.2 µM | inhibition (INH) (U-87 MG [4]): >50%

IC50 [1]: 1.11 µM
Compound: N#Cc1ccc(/C=C/C(=O)c2ccc(O)c(C(F)(F)F)c2)cc1
IC50 (U-87 MG [2]): 26.4 µM | IC50 (A 172): 33.7 µM | IC50 [3]: 10.4 µM | inhibition (INH) (U-87 MG [6]): >50%

IC50 [1]: > 500 µM
Compound: COc1ccc(/C=C/C(=O)c2ccc(NC(=O)c3cccs3)cc2)cc1

IC50 [1]: 0.49 µM
Compound: COC(=O)c1cccc(/C=C/C(=O)c2ccc(O)c(C(F)(F)F)c2)c1
IC50 (U-87 MG [2]): 11.6 µM | IC50 (A 172): 35 µM | IC50 [3]: 10.3 µM | inhibition (INH) (U-87 MG [4]): >50%

IC50 [1]: 0.23 µM
Compound: O=C(/C=C/c1ccc(-n2cnc3ccccc32)cc1)c1cccc(O)c1
IC50 (U-87 MG [2]): 10.8 µM | IC50 (A 172): 10.7 µM | IC50 [3]: 9.9 µM | inhibition (INH) (U-87 MG [6]): >50%

IC50 [1]: > 500 µM
Compound: N#Cc1cccc(/C=C/C(=O)c2ccc(N)cc2)c1

IC50 [1]: 2.72 µM
Compound: COc1cc(C(=O)/C=C/c2cccc(C#N)c2)ccc1O

inhibition [1]: inactive
Compound: O=C(/C=C/c1ccc(O)cc1)c1ccccc1O

IC50 [1]: 9.1 µM
Compound: O=C(O)c1cccc(/C=C/C(=O)c2ccc(O)c(F)c2)c1

IC50 [1]: 0.83 µM
Compound: N#Cc1cccc(/C=C/C(=O)c2ccc(B(O)O)cc2)c1
IC50 (U-87 MG [2]): 24.3 µM | IC50 (A 172): 20.2 µM | IC50 [3]: 13 µM | inhibition (INH) (U-87 MG [6]): >50%

IC50 [1]: 0.82 µM
Compound: CCCN(CCC)S(=O)(=O)c1ccc(C(=O)/C=C/c2cccc(C#N)c2)cc1
IC50 (U-87 MG [2]): 25.6 µM | IC50 (A 172): 35 µM | IC50 [3]: 26.6 µM | inhibition (INH) (U-87 MG [6]): >50%

IC50 [1]: 1.25 µM
Compound: O=C(/C=C/c1ccc(B(O)O)cc1)c1ccccc1
IC50 (U-87 MG [2]): 31.2 µM | IC50 (A 172): 32.1 µM | IC50 [3]: 22.9 µM | inhibition (INH) (U-87 MG [6]): >50%

IC50 [1]: 0.4 µM
Compound: COC(=O)c1cccc(/C=C/C(=O)c2ccc(O)cc2)c1
IC50 (U-87 MG [2]): 28.8 µM | IC50 (A 172): 32.3 µM | IC50 [3]: 30.6 µM | inhibition (INH) (U-87 MG [6]): >50%

IC50 [1]: > 500 µM
Compound: N#Cc1cccc(/C=C/C(=O)c2ccc(Cl)c(F)c2)c1

IC50 [1]: 10.9 µM
Compound: COc1ccc(C(=O)/C=C/c2cccc(C#N)c2)cc1O

IC50 [1]: > 100 µM
Compound: COc1ccc(C(=O)/C=C/c2cccc(C#N)c2)cc1OC

IC50 [1]: 1.56 µM
Compound: O=C(/C=C/c1cccc(C(F)(F)F)c1)c1ccc(O)cc1

IC50 [1]: > 100 µM
Compound: COc1ccc(C(=O)/C=C/c2cccc(C(=O)O)c2)cc1O

IC50 [1]: 1.8 µM
Compound: N#Cc1ccc(/C=C/C(=O)c2ccc(F)cc2O)cc1

IC50 [1]: 1.83 µM
Compound: N#Cc1ccc(/C=C/C(=O)c2ccc(F)c(O)c2)cc1

IC50 [1]: 9.57 µM
Compound: O=C(/C=C/c1cccc(C(F)(F)F)c1)c1cnccn1

IC50 [1]: > 100 µM
Compound: O=C(O)c1cccc(/C=C/C(=O)c2ccc(N3CCOCC3)cc2)c1

IC50 [1]: > 500 µM
Compound: N#Cc1cccc(/C=C/C(=O)c2ccc(N3CCOCC3)cc2)c1

inhibition [1]: inactive
Compound: O=C(/C=C/c1ccccc1O)c1ccccc1O

IC50 [1]: 8.13 µM
Compound: COc1cccc(C(=O)/C=C/c2cccc(C#N)c2)c1

IC50 [1]: > 100 µM
Compound: Nc1ccc(C(=O)/C=C/c2cccc(C(=O)O)c2)cc1

IC50 [1]: 2.2 µM
Compound: CC1(C)OB(c2ccc(/C=C/C(=O)c3ccccc3)cc2)OC1(C)C

IC50 [1]: 0.4 µM
Compound: O=C(/C=C/c1ccc(Br)cc1)c1cccc(O)c1
IC50 (U-87 MG [2]): 76.3 µM | IC50 (A 172): 67.8 µM | IC50 [3]: 26.2 µM | inhibition (INH) (U-87 MG [4]): >50%

IC50 [1]: 1.11 µM
Compound: N#Cc1cccc(/C=C/C(=O)c2ccc(S(=O)(=O)Nc3ccccc3)cc2)c1
IC50 (U-87 MG [2]): 48.5 µM | IC50 (A 172): 28.9 µM | IC50 [3]: 18.7 µM | inhibition (INH) (U-87 MG [6]): >50%

IC50 [1]: 4.09 µM
Compound: O=C(O)c1cccc(/C=C/C(=O)c2ccc(O)c(C(F)(F)F)c2)c1
